An excerpt weighted towards active compounds, which were near 2.9% of everything screened.
HIV Env fusion = inhibitors of HIV-1 Env-driven cell-cell fusion, primary screen, HeLa-JRFL effector, CEM21 target cells, luciferase; 360,000 compounds, 1.1% hits; inhibition, % at 12.3 µM;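 active means mean replicate inhibition score of at least 50 and every replicate individually at or above 50; inconclusive means only one of the two criteria met; inactive means mean below 50 and not all replicates reaching 50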;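 further: 0% = plate neutral controls and 100% = maraviroc near 300 nM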
Cneo AK release = Cryptococcus neoformans cell lysis inducers, primary screen, AK release luminescence, single concentration; C. neoformans lysis, adenylate kinase release luminescence, 4 h; normalised: neutral wells 0, clomiphene wells 100; lysis activity, % at 15 µM; 360,000 compounds, 0.2% hits; AID 651654, 2012;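 active means mean lysis activity across replicates of at least 80%, whatever share of replicates individually reach that level; inactive means mean lysis activity below 80%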
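Assay system: C. neoformans cells. Amount: yeast cell density of 5 × 10^6 cells/mL. Technique: AK luminescence. Buffer or medium: YPD. Times: static 4 h at 37 °C with compound, 1 h detection. Dosing: single-point compound dose. Read-out: lysis from increased AK signal.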
CDK5 p35 inh = inhibitors of human CDK5/p35 kinase, primary screen, biochemical, single concentration | Cyclin-dependent kinase 5 (Homo sapiens) + Cyclin-dependent kinase 5 activator 1 (Homo … | Recombinant CDK5/p35, ADP-Glo luminescence, 60 min | inhibition, % at 10 µM | 330,000 compounds, 0.01% hits | AID 488839, 2010;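 active means highest replicate inhibition of at least 50% and at least 75% of replicates reaching 50%; inconclusive means only one of the two criteria met; inactive means both criteria failed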;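 further: plate controls were DMSO neutral control for no effect and GW8510 at 10 µM for full effect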
Target sequence (Q00535 whole entry, looked up): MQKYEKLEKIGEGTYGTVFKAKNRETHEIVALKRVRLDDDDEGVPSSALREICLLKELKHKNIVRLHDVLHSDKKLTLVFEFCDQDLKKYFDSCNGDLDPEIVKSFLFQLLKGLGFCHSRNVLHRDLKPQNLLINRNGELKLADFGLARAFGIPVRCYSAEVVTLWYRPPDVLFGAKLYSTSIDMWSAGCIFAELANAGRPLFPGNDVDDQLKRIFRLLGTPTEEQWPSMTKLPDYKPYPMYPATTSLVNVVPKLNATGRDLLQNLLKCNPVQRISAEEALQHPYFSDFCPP
Target sequence (Q15078 whole entry, looked up): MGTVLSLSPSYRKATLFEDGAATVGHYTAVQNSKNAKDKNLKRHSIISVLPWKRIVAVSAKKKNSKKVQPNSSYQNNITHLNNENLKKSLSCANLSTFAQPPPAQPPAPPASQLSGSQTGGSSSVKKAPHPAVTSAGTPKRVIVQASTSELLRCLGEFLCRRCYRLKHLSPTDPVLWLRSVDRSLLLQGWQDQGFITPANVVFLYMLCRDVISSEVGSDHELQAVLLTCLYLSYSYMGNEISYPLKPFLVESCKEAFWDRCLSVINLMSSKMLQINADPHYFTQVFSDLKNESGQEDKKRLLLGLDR
PAX8 inh HTS = inhibitors of PAX8-driven TPO luciferase reporter, primary screen, RMG-I cells, single concentration. SteadyGlo, 24 h. inhibition, % at 12.6 µM. 360,000 compounds, 1.2% hits;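 active means mean replicate inhibition at least 60% with every replicate also reaching 60%; inconclusive means only one of the two criteria is met; inactive means mean below 60% and not all replicates reaching 60%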;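 further: luciferase light reporting Pax8 driven TPO promoter activity; plate controls were median of neutral control wells for no effect and mitoxantrone controls for full effect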
dFosB act = activators of delta FosB homodimer, primary screen, biochemical, fluorescence polarization, TAMRA-CDK5 oligo, single point | activation, % at 25 µM | 340,000 compounds, 0.99% hits | Protein FosB (Mus musculus), P13346 | purified delta FosB; percent of positive-control signal above neutral wells;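 active means mean activation above about 17%, with every replicate also reaching it, limit read from the data, passing the limit was not always enough; inconclusive means only one of the two conditions met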
GSIS activator = GLuc luminescence reporter in INS-1E cells, primary screen for activators of glucose-dependent secretion of insulin; INS-1E GLuc reporter insulin secretion, 2-3 h; activation, % at 16.6 µM; 370,000 compounds, 0.61% hits;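 active means lowest replicate activation of at least 40%, so every replicate reaches that level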;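 further: 0% = median of neutral control wells and 100% = median of IBMX positive control wells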
* = called active by the depositor; i = inactive; ? = inconclusive; . = not tested or not shown; ! = not confirmed by another sample; [ ] = remark or other dose.

SMILES	HIV Env fusion	Cneo AK release	CDK5 p35 inh	PAX8 inh HTS	dFosB act	GSIS activator
CN(C)c1ccc(/C=C/c2ccc3c4ccccc4ccc3[n+]2-c2ccccc2)cc1	-47	-10	17	103*	112*	-57
CC(=O)Nc1ccc2[nH]c3ccccc3c2c1	.	.	2	.	-3	.
COc1ncc(-c2ccc(N3C(c4ccsc4)=Cc4ccccc4C3CC(C)=O)cc2)cn1 (stereo not given)	-15	.	.	17	.	-14
O=C(Nc1ccc(N2CCN(Cc3ccccc3)CC2)cc1)c1ccccc1[N+](=O)[O-]	6	.	1	-16	-9	11
O=C(NCC(=O)N(c1ccccc1)C(C(=O)NC1CCCCC1)c1cccnc1)c1cccs1 (stereo not given)	56*	1	1	7	-10	6
NC(=O)[C@@H]1CC2(CC(c3cccc(NC(=O)CC(c4ccccc4)c4ccccc4)c3)=NO2)CN1C(=O)COc1ccc(Cl)cc1 (stereo not given in full)	1	2	-2	77*	-3	-2
CC(C)COCc1ccc(O)c2ncccc12	6	.	0	72*	-2	5
Cc1ccc(/C=C2\SC(=S)N(CCC(=O)NNC(=O)c3cccc(O)c3)C2=O)cc1	-30	-3	-1	-15	?	4
CCC(=O)Nc1ccc2c(c1)C(=O)N(C)C[C@@H](OC)[C@H](C)CN(C(=O)Nc1ccccc1F)[C@H](C)CO2	12[16.7 µM]	5	.	-10	.	0
COc1ccc(NC(=O)N(C)C[C@H]2OCCCC[C@H](C)Oc3ccc(NC(=O)C4CCCCC4)cc3C(=O)N([C@@H](C)CO)C[C@@H]2C)cc1	-9[16.7 µM]	90*	.	.	.	-10
Cc1ccc(S(=O)(=O)Nc2cccc3c2O[C@@H](CN(C)C(=O)Nc2ccc(C(F)(F)F)cc2)[C@H](C)CN([C@@H](C)CO)C3=O)cc1	22[16.7 µM]	-1	.	-16	.	-27
CCC(C)(C)c1ccc(Oc2cccc(C(=O)O)c2)cc1	-8	0	2	-30	0	38
Nc1nc(Nc2ccccc2F)nc(NCCO)c1[N+](=O)[O-]	-23	-1	.	-11	.	0
COc1ccc(CCNC(=O)CSc2ccccn2)cc1OC	-2	.	-1	12	3	11
O=C(N=Nc1c(O)[nH]c2ccccc12)c1cc(-c2ccc(F)cc2)n[nH]1	0	.	-5	8	63*	7
C[n+]1c2cc(N)ccc2cc2ccc(N)cc21	-101	-4	2	66*!	33*!	-18
COCCn1c(=S)[nH]c2cc(C(=O)N3CCC(C(N)=O)(N4CCCCC4)CC3)ccc2c1=O	-39	.	-1	.	-7	3
Cc1ccc(C(C(=O)NC2CCCCC2)N(C(=O)CCCC(=O)Nc2ccccn2)c2ccc3c(c2)OCCO3)cc1 (stereo not given)	-17	.	-1	1	-3	-6
C[C@@H]1CN([C@H](C)CO)C(=O)Cc2cc(NC(=O)CCCN(C)C)ccc2O[C@H]1CN(C)Cc1ccc(-c2ccccc2)cc1	.	22	.	-3	.	72*
O=C(C[C@H]1CC[C@@H]2[C@H](COC[C@H](O)CN2Cc2cccc(F)c2)O1)NCC1CCCCC1	.	-1	.	-32	.	-1
CCC(=O)N(C)C[C@@H]1Oc2cc(C#Cc3ccccn3)ccc2S(=O)(=O)N([C@H](C)CO)C[C@@H]1C	-11[16.7 µM]	-12	.	.	.	9
COCCNC(=O)C[C@H]1C[C@@H]2c3cc(NC(=O)Nc4ccccc4)ccc3O[C@@H]2[C@H](CO)O1	.	-58	.	-19	.	5
O=[N+]([O-])c1ccc(S(=O)(=O)c2ccccc2)nc1	-198	-1	2	109*	4	77*
COc1ccc(/C=N/Nc2ncnc3c2[nH]c2ccccc23)c(OC)c1OC	12	-13	0	24	3	68*
C[C@@H]1CN([C@@H](C)CO)C(=O)c2cccc(NS(=O)(=O)c3ccc(F)cc3)c2O[C@H]1CN(C)Cc1ccc(-c2ccccc2)cc1	28[16.7 µM]	-4	.	78*	.	-2
SMILES	HIV Env fusion	Cneo AK release	CDK5 p35 inh	PAX8 inh HTS	dFosB act	GSIS activator
COc1ccc(C(=O)Nc2nc3ccccc3c(=O)[nH]2)cc1	.	-2	2	.	-11	-3
O=C1C(Cl)=C(N2CCCCCC2)C(=O)N1c1ccccc1	105*	-1	0	-3	1	.
C[C@@H]1CN([C@H](C)CO)C(=O)c2c(c3ccccc3n2C)-c2ccccc2CO[C@H]1CN(C)C(=O)Cc1ccccc1	-32	13	.	0	.	-12
Cc1ccc(S(=O)(=O)Nc2ccc3c(c2)CC(=O)N([C@@H](C)CO)C[C@@H](C)[C@H](CN(C)Cc2ccc(Oc4ccccc4)cc2)O3)cc1	73*[16.7 µM]	-3	.	33	.	4
CC(=O)NC(c1ccc(Cl)cc1Cl)c1ccc2cccnc2c1O (stereo not given)	-18	-1	1	83*	3	.
COc1cccc(S(=O)(=O)N[C@@H]2CC[C@@H](CC(=O)NCc3ccncc3)O[C@H]2CO)c1	14[16.7 µM]	32	.	1	.	-1
COC(=O)COc1ccc(C)cc1-n1nc2ccccc2n1	6	-1	0	14	1	48*
O=C(C[C@@H]1CC[C@@H](NC(=O)CN2CCOCC2)[C@@H](CO)O1)NC1CCC1	-14[16.7 µM]	0	.	-3	.	10
CC(=O)Nc1ccc(NC2=C/C(=N/S(=O)(=O)c3cccs3)c3ccccc3C2=O)cc1	-8	.	-4	83*	-5	-48
COC(=O)C(C)(C(=O)OC)c1ccc([N+](=O)[O-])cn1	-105	1	-1	-6	0	.
C[C@@H]1CN([C@H](C)CO)C(=O)Cc2cc(NC(=O)NC3CCCCC3)ccc2O[C@@H]1CN(C)Cc1ccc(C(=O)O)cc1	.	-1	.	-14	.	8
Cc1cc(C)c(C(=O)/C=C/c2ccc3c(c2)OCO3)c(=O)[nH]1	1	.	-1	-2	-8	3
O=C(NCCN1CCOCC1)c1ccc(/C=C2\Sc3ccccc3N(Cc3ccccc3F)C2=O)cc1	3	-3	-3	-14	1	14
Cc1ccc(S(=O)(=O)N2C[C@H]3[C@H]4C(=O)N(C5CCCCC5)C(=O)[C@H]4CC(=O)[C@H]3[C@@H]2c2ccccc2Cl)cc1	59*	-5	.	26	.	-13
O=C(CCCN1C(=O)/C(=C\c2ccccc2)SC1=S)Nc1ccc(O)cc1	24	5	1	77*	-1	-8
CCCNC(=O)N1CC2(CCN(S(=O)(=O)CC)CC2)c2c(n(C)c3cc(OC)ccc23)[C@H]1CO	.	.	.	.	.	1
CCc1ccc(/C=N/NC(=S)NCCc2ccccc2)cc1	.	32	3	.	9	41*
C[C@@H]1CN([C@H](C)CO)S(=O)(=O)c2ccc(-c3ccc(C#N)cc3)cc2O[C@H]1CN(C)Cc1ccccn1	-102[16.7 µM]	-1	.	65*	.	-5

Screening data (PubChem)
